ASAP1 inh: inhibitors of human ASAP1 ArfGAP activity, primary screen, biochemical, fluorescence polarization; Arf-GAP with SH3 domain, ANK repeat and PH domain-containing protein 1 (Homo sapiens), …; ASAP1-stimulated ARF1 GTP hydrolysis, GDP FP detection; inhibition, % at 16.5 µM; 360,000 compounds, 0.19% hits; AID 624377, 2012; in the data active means inhibition above about 25%;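 further: 0% = vehicle with enzyme and substrate and 100% = no enzyme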
Target sequence (Q9ULH1 325-724 limits assumed): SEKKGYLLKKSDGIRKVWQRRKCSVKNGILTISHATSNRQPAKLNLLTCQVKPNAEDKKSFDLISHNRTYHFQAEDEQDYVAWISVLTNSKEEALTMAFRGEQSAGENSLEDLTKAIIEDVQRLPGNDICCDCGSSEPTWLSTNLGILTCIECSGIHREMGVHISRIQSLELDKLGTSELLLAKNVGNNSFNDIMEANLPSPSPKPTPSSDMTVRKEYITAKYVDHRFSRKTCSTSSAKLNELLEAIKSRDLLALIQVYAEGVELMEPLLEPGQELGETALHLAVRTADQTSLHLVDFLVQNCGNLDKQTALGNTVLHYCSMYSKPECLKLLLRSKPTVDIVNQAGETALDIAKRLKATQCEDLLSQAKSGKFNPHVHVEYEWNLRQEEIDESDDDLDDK
Rtt109 HAT inh: inhibitors of C. albicans Rtt109/Vps75 HAT, primary screen, biochemical, ThioGlo CoA-SH fluorescence, plate reader. Histone acetyltransferase RTT109 (Candida albicans (strain SC5314 / ATCC MYA-2876)), …. purified Rtt109/Vps75, 4 h. inhibition, % at 34.9 µM. 330,000 compounds, 0.16% hits. AID 540336, 2011;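 active means inhibition of at least 50% in every replicate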
Efflux pump inh: inhibitors of Candida efflux pumps in yeast, primary screen, S. cerevisiae, Nile Red, multiplex. inhibition, % at 10 µM. S. cerevisiae Candida pump triplex. AID 485275, 2010. 330,000 compounds, 0.44% hits;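 active means plate passing quality check with inhibition over a set limit, or well fluorescence over plate mean plus 4 SD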;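 further: Nile Red retained in pooled yeast measured as flow cytometry median fluorescence; 0% = buffer negative control and 100% = Enniatin B positive control; higher means more Nile Red kept so more efflux inhibition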
FGF22 binding: binders of human FGF22 protein, primary screen, FGF22 synaptogenesis inhibitor project, biophysical, thermal shift, single point | Fibroblast growth factor 22 (Homo sapiens), Q9HCT0 | recombinant FGF22 thermal shift, SYPRO orange fluorescence; percent of sucrose octasulfate shift, DMSO zero | activity (Tm shift, normalised), % at 9.99 µM | 340,000 compounds, 1.5% hits | AID 651658, 2012;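 active means mean Tm shift, scaled 0 neutral to 100 positive control, at about 1.3% or above, every replicate too, limit read from the data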
ARFGAP1 inh: inhibitors of rat ARFGAP1 GAP activity, primary screen, biochemical, fluorescence polarization, GDP tracer; Arfgap1-stimulated ARF1 GTP hydrolysis, GDP FP detection; inhibition, % at 16.5 µM; 360,000 compounds, 0.26% hits; AID 651572, 2012;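 active means inhibition above a per-plate limit, mean inhibition of low control wells plus 3 SD, cut at about 25% in these data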;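 further: 0% = DMSO wells with enzyme and 100% = wells lacking Arfgap1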
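system = rat Arfgap1 catalytic domain, aa 1-136 | technique = FP, GDP Alexa 633 tracer displaced from anti-GDP antibody, 620/688 nm | compound = one concentration, 16.5 µM, DMSO 1.26% | medium = HEPES-based buffer, pH 7.5 | timing = compound-enzyme preincubation 20 min, reaction 120 min, detection 60 min, 25 °C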
* = called active by the depositor; x = no result given. Compounds with a hit are over-represented: about 1.9% of the library has one in this group of screens.

SMILES	ASAP1 inh	Rtt109 HAT inh	Efflux pump inh	FGF22 binding	ARFGAP1 inh
Cc1cc(-c2nc3cc(F)ccc3s2)ccc1N	-0.4	11.2	x	-0.2	0.0
Cc1cccc(C)c1NC(=O)Cn1c(=O)c(N2CCCCC2)c(N)n(C)c1=O	-8.0	3.2	0.1	-0.9	14.1
COc1cccc(-c2cnc3c(c2)C(=O)N([C@H](C)CO)C[C@@H](C)[C@@H](CN(C)C(C)=O)O3)c1	x	x	x	-0.4	x
COc1ccc(Cc2nc3c([nH]2)c(=O)n(C)c(=O)n3C)cc1OC	-8.7	-9.0	x	43.5*	-0.5
CC(C)(CO)NS(=O)(=O)c1ccc2c(c1)C(=NO)c1cc(S(=O)(=O)NC(C)(C)CO)ccc1-2	4.0	-4.6	-0.1	42.9*	7.7
O=C(NCC1CC1)C1Cc2c(-c3ccccc3Oc3ccccc3)ccnc2O1 (configuration not stated)	5.1	x	x	-0.2	14.1
O=C(Nc1c2c(nc3ccccc13)CCCC2)c1ccccc1Cl	11.3	-5.7	0.0	44.0*	4.1
COc1cc(/C=N/N2CCOCC2)ccc1OC(=O)c1ccco1	0.3	-4.1	0.1	42.9*	7.1
CC(Oc1ccc(Cl)cc1Cl)c1ccnc2nc(N3CCOCC3)nn12 (configuration not stated)	-8.9	-6.9	0.0	0.0	-2.4
Cc1oc(-c2cc(F)ccc2F)nc1CN1CCN(C)C(=O)[C@@H]1C	-0.2	2.6	-0.1	42.9*	8.2
C[C@@H]1CN([C@@H](C)CO)S(=O)(=O)c2ccc(/C=C/c3ccccc3)cc2O[C@H]1CN(C)C(=O)Nc1ccc(F)cc1	x	x	x	1.6*	x
O=C(NCc1cn(-c2ccccc2)nc1-c1ccccc1)c1cccc([N+](=O)[O-])c1	8.7	5.1	-0.9	43.1*	8.7
CCN(C[C@H]1N[C@@](C)(C(=O)OC)[C@H]2C(=O)N(C)C(=O)[C@@H]12)C(C)=O	-0.2	-0.2	-0.2	43.5*	-4.3
CCC(C)NC(=O)C1=CCN(S(=O)(=O)c2ccc(C)cc2)CC1 (configuration not stated)	-12.3	-1.2	0.1	0.5	-0.6
COc1ccc(C(c2c(NC(=O)c3ccco3)sc(C)c2C)N2CCOCC2)cc1 (configuration not stated)	12.1	-3.4	x	-0.2	2.0
CCOC(=O)Nc1ccc2c(c1)N(C(=O)CN1CCN(CCO)CC1)c1ccccc1CC2	-0.5	-4.1	0.0	-0.1	1.8
O=C(c1ccncc1)N1CCN(S(=O)(=O)c2cccc(F)c2)CC1	-10.9	-0.4	-0.3	-0.2	9.0
Cc1ccc(C(=O)O)cc1NC(=S)NC(=O)c1ccc([N+](=O)[O-])c(C)c1	-16.2	-2.9	-0.1	42.9*	10.6
COc1cc(C(Nc2ccccn2)c2c(NC(=O)c3ccco3)sc(C)c2C)cc(OC)c1OC (configuration not stated)	15.4	3.4	0.0	43.8*	0.5
Cc1ccc(/C=N/NC(=O)c2ccccn2)s1	-10.3	-6.1	-0.1	0.4	-7.9
O=C(COC(=O)c1ccc([N+](=O)[O-])s1)NC(=O)NCc1ccccc1	4.0	28.6	0.1	43.1*	0.3
NS(=O)(=O)c1ccc(CCNC(=O)CNC(=O)Cc2cccc3ccccc23)cc1	-2.8	7.0	0.8	-0.3	3.7
CCc1ccc(NC(=O)C(=O)NCC(O)c2ccccc2)cc1 (configuration not stated)	0.8	-6.0	0.1	43.1*	3.0
COc1cc(CN2CCN(c3ccccc3F)CC2)c([N+](=O)[O-])cc1OC	-6.4	2.3	-0.1	43.8*	-1.9

Source: PubChem
